From ChEMBL document CHEMBL5678815 (Clin Cancer Res, 2017)
Calls of active or inactive are those of the source. The rule behind the calls is not given here.

Columns and labels:
[1] = biological target: Serine/threonine-protein kinase MARK2 (Homo sapiens) (UniProt Q7KZI7); test: Inhibition of human MARK2 assessed as remaining activity at 1 uM by ATP-competition binding assay relative to control
Method in brief: (§1)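 Single-point profiling at 1μM in an ATP-site-dependent competition binding assay across a panel of 395 human kinases, including mutant forms. The read-out is kinase binding signal in the presence of test agent, expressed as inhibition relative to the control signal. This screen assessed noncovalent binding interactions.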

[2] = biological target: SRSF protein kinase 2 (Homo sapiens) (UniProt P78362); test: Inhibition of human SRPK2 assessed as remaining activity at 1 uM by ATP-competition binding assay relative to control
Method in brief: (§2)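 Single-concentration (1 μM) screen in an ATP-site-dependent competition binding assay (KINOMEscan, outsourced) covering 395 human kinases, mutants included. Non-covalent binding was read as the remaining signal relative to the control signal.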

[3] = biological target: Casein kinase I isoform alpha-like (Homo sapiens) (UniProt Q8N752); test: Inhibition of human CSNK1A1L assessed as remaining activity at 1 uM by ATP-competition binding assay relative to control
Method in brief: (§3)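 KINOMEscan ATP-site-dependent competition binding panel of 395 human kinases, with compound tested at 1 μM. Binding is reported as remaining signal relative to control.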

[4] = biological target: Serine/threonine-protein kinase pim-1 (Homo sapiens) (UniProt P11309); test: Inhibition of human PIM1 assessed as remaining activity at 1 uM by ATP-competition binding assay relative to control; method in brief: as §1
[5] = Antitumor activity against human CLL mononuclear cells xenografted NSG mouse assessed as reduction in the phosphorylation of PLCgamma2 at 0.3 mg/ml preadministered with compound via drinking water and measured after 3 weeks by flow cytometry analysis relative to control; format: functional, CLL mononuclear cell; design: scale not given: the % may be the effect or the level left
Method in brief: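 Primary CLL patient mononuclear cells (1 × 10^8 per mouse) engrafted into NSG mice on day 0 after busulfan priming on day −1. Vehicle or drug was given in drinking water from day −1. Mice were killed 3 weeks after engraftment; spleens homogenized, filtered and RBC-lysed; whole blood collected. Six patients, 2–5 mice per patient; paired t-test per patient.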

[6] = biological target: Protein kinase C eta type (Homo sapiens) (UniProt P24723); test: Inhibition of human PRKCH assessed as remaining activity at 1 uM by ATP-competition binding assay relative to control; method in brief: as §2
[7] = biological target: Receptor-interacting serine/threonine-protein kinase 2 (Homo sapiens) (UniProt O43353); test: Inhibition of human RIPK2 assessed as remaining activity at 1 uM by ATP-competition binding assay relative to control; method in brief: as §2
[8] = biological target: LIM domain kinase 1 (Homo sapiens) (UniProt P53667); test: Inhibition of human LIMK1 assessed as remaining activity at 1 uM by ATP-competition binding assay relative to control; method in brief: as §1
[9] = biological target: Calcium/calmodulin-dependent protein kinase type II subunit alpha (Homo sapiens) (UniProt Q9UQM7); test: Inhibition of human CAMK2A assessed as remaining activity at 1 uM by ATP-competition binding assay relative to control; method in brief: as §3
[10] = biological target: 5'-AMP-activated protein kinase catalytic subunit alpha-1 (Homo sapiens) (UniProt Q13131); test: Inhibition of human AMPK-alpha1 assessed as remaining activity at 1 uM by ATP-competition binding assay relative to control; method in brief: as §3
[11] = biological target: Cyclin-dependent kinase 7 (Homo sapiens) (UniProt P50613); test: Inhibition of human CDK7 assessed as remaining activity at 1 uM by ATP-competition binding assay relative to control; method in brief: as §3
[12] = biological target: Tyrosine-protein kinase CSK (Homo sapiens) (UniProt P41240); test: Inhibition of human CSK assessed as remaining activity at 1 uM by ATP-competition binding assay relative to control; method in brief: as §3
[13] = biological target: Fibroblast growth factor receptor 3 (Homo sapiens) (UniProt P22607); test: Inhibition of human FGFR3 assessed as remaining activity at 1 uM by ATP-competition binding assay relative to control; method in brief: as §1
[14] = biological target: RAF proto-oncogene serine/threonine-protein kinase (Homo sapiens) (UniProt P04049); test: Inhibition of human RAF1 assessed as remaining activity at 1 uM by ATP-competition binding assay relative to control; method in brief: as §2
[15] = biological target: Homeodomain-interacting protein kinase 4 (Homo sapiens) (UniProt Q8NE63); test: Inhibition of human HIPK4 assessed as remaining activity at 1 uM by ATP-competition binding assay relative to control; method in brief: as §1
[16] = biological target: Serine/threonine-protein kinase 35 (Homo sapiens) (UniProt Q8TDR2); test: Inhibition of human STK35 assessed as remaining activity at 1 uM by ATP-competition binding assay relative to control; method in brief: as §2
[17] = biological target: Ribosomal protein S6 kinase alpha-4 (Homo sapiens) (UniProt O75676); test: Inhibition of human RPS6KA4 assessed as remaining activity at 1 uM by ATP-competition binding assay relative to control; method in brief: as §2
[18] = system: Epidermal growth factor receptor (Homo sapiens), P00533 [L858R,T790M]; test: Inhibition of human EGFR L858R/T790M mutant assessed as remaining activity at 1 uM by ATP-competition binding assay relative to control
Method in brief: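 KINOMEscan ATP-site-dependent competition binding assay across a 395-kinase human panel including mutants; compound tested at 1μM; binding expressed relative to control signal.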

[19] = biological target: Epidermal growth factor receptor (Homo sapiens) (UniProt P00533); test: Inhibition of human EGFR assessed as remaining activity at 1 uM by ATP-competition binding assay relative to control; method in brief: as §3
[20] = biological target: Activin receptor type-1-like (Homo sapiens) (UniProt P37023); test: Inhibition of human ACVRL1 assessed as remaining activity at 1 uM by ATP-competition binding assay relative to control; method in brief: as §3
[21] = biological target: Mitogen-activated protein kinase kinase kinase 19 (Homo sapiens) (UniProt Q56UN5); test: Inhibition of human YSK4 assessed as remaining activity at 1 uM by ATP-competition binding assay relative to control; method in brief: as §2
Splenocyte = test: In vivo inhibition of BCR signaling in female […] mouse assessed as […] CD69 expression at 1 to 3 mg/kg, po administered and measured after stimulation with anti-IgM for 18 h by flow cytometry analysis; format: functional, organism-based; settings: dose 1-3 mg/kg
Method in brief: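 Female C57BL/6 mice (5 per group per dose) were gavaged orally at 0.1–30 mg/kg. At 3 h, splenocytes were stimulated with anti-mouse IgM 10 μg/mL for 18 h at 37°C, 5% CO2. After Fc block, cells were stained for CD19 and CD69 with 7-AAD viability dye; >5,000 gated CD19+ cells acquired by flow cytometry.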

[22] = biological target: Serine/threonine-protein kinase PAK 3 (Homo sapiens) (UniProt O75914); test: Inhibition of human PAK3 assessed as remaining activity at 1 uM by ATP-competition binding assay relative to control; method in brief: as §1
[23] = system: Serine/threonine-protein kinase B-raf (Homo sapiens), P15056 [V600E]; test: Inhibition of human BRAF V600E mutant assessed as remaining activity at 1 uM by ATP-competition binding assay relative to control; method in brief: as §3
[24] = biological target: Calcium/calmodulin-dependent protein kinase type IV (Homo sapiens) (UniProt Q16566); test: Inhibition of human CAMK4 assessed as remaining activity at 1 uM by ATP-competition binding assay relative to control; method in brief: as §3
[25] = biological target: Receptor tyrosine-protein kinase erbB-2 (Homo sapiens) (UniProt P04626); test: Inhibition of human ERBB2 assessed as remaining activity at 1 uM by ATP-competition binding assay relative to control; method in brief: as §1

Q: For `CC#CC(=O)N1CCC[C@H]1c1nc(-c2ccc(C(=O)Nc3ccccn3)cc2)c2c(N)nccn12` [ACALABRUTINIB], which Activity [1] is on record?
A: 59%

Q: And the Activity [2]?
A: 85%

Q: And the Activity [3]?
A: 92%

Q: What about the Activity [4] of the same compound?
A: 84%

Q: What about the Activity [5] of the same compound?
A: 68%

Q: And the Activity [6]?
A: 87%

Q: And the Activity [7]?
A: 60%

Q: And the Activity [8]?
A: 13%

Q: And the Activity [9]?
A: 90%

Q: And the Activity [10]?
A: 86%

Q: What about the Activity [11] of the same compound?
A: 74%

Q: And the Activity [12]?
A: 86%

Q: What about the Activity [13] of the same compound?
A: 87%

Q: What about the Activity [14] of the same compound?
A: 77%

Q: What about the Activity [15] of the same compound?
A: 88%

Q: What about the Activity [16] of the same compound?
A: 100%

Q: And the Activity [17]?
A: 90%

Q: What about the Activity [18] of the same compound?
A: 94%

Q: And the Activity [19]?
A: 75%

Q: And the Activity [20]?
A: 76%

Q: What about the Activity [21] of the same compound?
A: 90%

Q: What about the Activity (Splenocyte) of the same compound?
A: Active

Q: What about the Activity [22] of the same compound?
A: 73%

Q: What about the Activity [23] of the same compound?
A: 44%

Q: And the Activity [24]?
A: 91%

Q: And the Activity [25]?
A: 2.1%
